T cruzi repl: T. cruzi replication inhibition. T. cruzi beta-gal in NIH3T3, luminescence, 90 h. 1.4% of 300,000 active. inhibition, % (test concentration not listed);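 active means mean inhibition across valid replicates above about 55%, limit read from the data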;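 further: signal also drops with host cell toxicity which is not excluded here; 0% = plate median of DMSO wells and 100% = zero luminescence signal; higher percent means less beta-gal luminescence so fewer parasites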
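Test system: β-gal T. cruzi (Tulahuen C4) inside NIH/3T3 cells / Quantity: 5,000 cells/well / Measured by: luminescence from GalScreen with 0.05% NP40, read after 60 min / Medium: DMEM plus 2% FBS / Measure: parasite load inhibition, % / Reagent: Tulahuen C4 trypomastigotes, 5000/well / Schedule: co-culture of at least 90 h after 3 h attachment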
Beta cell apopt: blocks beta cell apoptosis | INS-1E cytokine-induced death, ATP luminescence, 48 h; percent of positive-control rescue, neutral wells zero | protection from apoptosis, % (test concentration not listed) | 0.8% of 300,000 active | AID 435005;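 active means Every replicate reaches about 75%, or at least half do and their mean reaches it too, limit read from the data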;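 further: 0% = cytokine-treated negative control wells and 100% = positive control rescue; higher means more ATP so stronger rescue from cytokine killing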
SKKanGAS inh: inhibitors of SKKanGAS S. pyogenes growth in kanamycin (SK-promoter or general growth effect); BacTiter-Glo, 6 h; inhibition, % at 7.5 µM; 1.3% of 300,000 active; AID 1662;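 active means mean replicate score, as percent of positive control median, at least 50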;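 further: strain carries kanamycin resistance gene driven by streptokinase promoter and grows in 40 µg/ml kanamycin; loss of luminescence reflects streptokinase promoter inhibition or plain growth inhibition; 0% = median of DMSO wells and 100% = positive control at its reference dose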
PfHsp90 yeast 2: inhibits growth of yeast expressing Plasmodium falciparum Hsp90. inhibition, % at 9.4 µM. 0.32% of 310,000 active. S. cerevisiae expressing PfHsp90, BacTiter-Glo ATP, 48 h; yeast lacking PDR1 and PDR3 efflux regulators;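 active means every replicate shows inhibition above about 80%, whatever the replicate mean, limit read from the data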;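 further: 0% = DMSO neutral controls and 100% = 20 µM radicicol positive controls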
HIF activator: HIF pathway transcriptional activation | U2OS HRE-luciferase reporter, luminescence; normalized: DMSO 0%, desferrioxamine 100% | activation, % at 7.5 µM (by protocol) | 0.32% of 300,000 active | AID 1910;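 active means mean activation of at least 10% of the iron chelator positive control signal, with at least half of replicates also reaching 10%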
CSC inhib: blocks cancer stem cells; 1.1% of 300,000 active; cancer stem cell-like cells viability, luminescence; inhibition, % at 7.5 µM; in the data active means inhibition above about 75%; tested in HMLE shEcad cells
Numbers without * were called inactive; / = not tested or not shown. In the library only some 3.6% were active in any assay of this set; here they are far more common.

SMILES	T cruzi repl	Beta cell apopt	SKKanGAS inh	PfHsp90 yeast 2	HIF activator	CSC inhib
O=P(Nc1ccccc1)(Nc1ccccc1)Oc1ccc(Cl)cc1	12	10	10	5	0	-27
Cc1cnc(NC(=O)CN2CCCCC2)s1	3	-3	4	-11	0	-3
COc1ccc2ccccc2c1CNCCc1ccccc1	11	10	6	22	-10	-1
CN1C(=O)c2ccccc2Sc2ccc(C(=O)N3CCC4(CC3)OCCO4)cc21	8	2	-1	/	0	-13
Cc1nc2cc([N+](=O)[O-])ccc2c(=O)n1-c1ccccc1[N+](=O)[O-]	59*	4	-10	9	0	/
C[C@H]1CC[C@@]2(C)[C@@H](CC[C@@H]3[C@@H]2CC[C@]2(C)[C@@H](O)CC[C@@H]32)C1	9	-6	87*	-3	/	6
Cc1cccc(C(O)(C(=O)O)c2ccccc2)c1 (stereo not given)	/	/	/	-26	/	/
CCCNS(=O)(=O)c1ccc(OCC(=O)N2CCN(C)CC2)cc1	34	-7	-4	7	0	-6
Cc1ccsc1C(=O)C1CCCN(Cc2ccc(-n3cccn3)cc2)C1 (stereo not given)	61*	-5	-4	-27	0	-5
O=C(CCN1CC1)OCCOC(=O)CCN1CC1	/	/	/	18	/	/
CN1CCN(c2ccc([N+](=O)[O-])c(N3CCCCC3)c2)CC1	79*	-5	-10	1	0	36
COc1cc2nc(CN3CC=C(c4ccccc4)CC3)[nH]c(=O)c2cc1OC	32	1	-1	-14	0	90*
Oc1ccc(-[n+]2c(-c3ccccc3)cc(-c3ccccc3)cc2-c2ccccc2)cc1	50	123*	3	-12	3	-15
COc1cccc(NP(=O)(Oc2ccc(Cl)cc2)Oc2ccc(Cl)cc2)c1	30	-2	56*	-19	/	77*
c1ccc([C@@H]2CO2)cc1	-39	0	0	/	0	-9
Cc1ccc(-c2nc3ccccc3c(=O)n2-c2ccncc2)cc1	6	-2	2	18	0	-3
CC(C)(C)c1nc(N2CCN(C(=O)c3ccco3)CC2)c2nnn(Cc3ccccc3Cl)c2n1	/	21	40	10	/	119*
CC1CN=C(Nc2ccc(F)c(Cl)c2)S1 (stereo not given)	3	-3	-3	-22	0	6
Cc1cc(-c2ccccc2)cc(-c2ccccc2)[n+]1CCc1ccccc1	59*	133*	-2	3	1	16
CCn1nc(/C=C/c2ccccc2)nc2c(=O)n(C)c(=O)nc1-2	60*	/	5	75	-3	/
CCCc1nnc(NC(=O)CCC(=O)N2CCC3(CC2)OCCO3)s1	3	1	-4	5	0	-11
CC1C(c2ccccc2)OC(=O)N1C (stereo not given)	/	/	/	3	/	/
Cc1ccc(N/N=C/c2c(O)n(-c3ccccc3)c(=O)[nH]c2=O)cc1	26	-14	-8	-1	1	96*
Cc1ccc(CN2CCCC(C(=O)c3sccc3C)C2)o1 (stereo not given)	66*	-3	13	8	-1	-9
NC(N)=N/N=C/c1cn(-c2ccccc2)nc1-c1cccs1	46	105*	7	-2	-10	-14
SMILES	T cruzi repl	Beta cell apopt	SKKanGAS inh	PfHsp90 yeast 2	HIF activator	CSC inhib
O=C(NN=Cc1ccc(N(CCCl)CCCl)cc1)C(=O)c1c[nH]c2ccccc12	/	/	/	-48	/	/
O=S(=O)(c1ccc(Cl)cc1)N1CCCCC1c1cccnc1 (stereo not given)	71*	-4	9	20	0	-3
COC(=O)C1=C(c2cccc(Cl)c2)C[C@@H]2CC[C@H]1N2C(=O)N1CCCC1	/	-5	/	6	/	-1
Cc1cccc(N=C2c3cc([N+](=O)[O-])ccc3-c3c2cc([N+](=O)[O-])cc3[N+](=O)[O-])c1	/	/	/	107*	/	/
CCN1CCN(C(=O)COc2ccc(S(=O)(=O)N(C)Cc3ccccc3)cc2)CC1	37	-2	0	/	0	10
Cc1ccc(/C=C2/Sc3ccc(C(=O)N4CCC5(CC4)OCCO5)cc3NC2=O)cc1	36	-5	53*	1	0	4

Compound activity deposited in PubChem BioAssay by Broad Institute.
